Here are results for two molecules from PMC8978969 (RSC Advances, 2022).

One data set can be described thus: Equilibrium solubility. In kind it is physicochemical. The note with it: for solubility at 24 h: thermodynamic from solid.
A short description of data set [1]: Partition coefficients by shake-flask method. It is filed as physicochemical. Put shortly:
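Shake-flask method per OECD guidelines. n-Octanol and ultrapure water were mutually saturated by 24 h in a thermostat shaker, then 72 h standing. After partitioning, phases were centrifuged to separate completely, and drug in each phase was measured by HPLC to give logP. For logD7.4, 0.01 M PBS pH 7.4 replaced water, with otherwise identical steps.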

The nature of a further data set: Solution stability assay. In kind it is physicochemical. The note with it: 37 °C.
Data set [2] can be described thus: Gastrointestinal tract parallel artificial membrane permeability assay. In kind it is in vitro ADME. The settings on record: PAMPA. In short, it runs like this:
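Donor solutions were made in Tris buffer pH 6.5 at several drug concentrations starting from 150 μg ml−1. The acceptor-well hydrophobic filter (0.45 μm) was coated with 2% soybean L-α-phosphatidylcholine in n-dodecane, and the acceptor held Tris buffer pH 7.4. The sandwich was incubated 16 h at room temperature. Receiver solution was quantified by HPLC, n = 6. Papp (cm s−1) was calculated from a published equation.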

A short description of a further data set: Cytotoxicity test. In kind it is cell-based. The settings on record: human, Caco-2 cells. Put shortly: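 Caco-2 cells were grown in DMEM with 10% FBS and 1% penicillin/streptomycin at 37 °C in 5% CO2. Cells were seeded at 4 × 10^3 per well and left 16 h. Test compounds were dissolved in DMSO and serially diluted in DMEM, then applied for 24 h. CCK-8 was added for 3 h and absorbance read at 450 nm. IC50 was derived from a concentration–survival plot, mean ± SD of triplicates.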

Data set [3] can be described thus: 24 h kinetic saturation solubilities. In kind it is physicochemical.

≈ marks a conversion by molar mass, not a printed value. Where “and” joins values, the source holds several entries; their conditions need not be identical. Identical values can stand only once.

What is called log P is the decadic logarithm of the partition coefficient of the neutral form, usually between octanol and water. Higher therefore signals higher lipophilicity. Regarding “Gliclazide tributyl(tetradecyl)phosphonium ionic liquid [[P6,6,6,14][GLI]]”, the “Solubility, FaSSIF” value in “Equilibrium solubility” (FaSSIF (pH 6.5), 37 °C, as GLI, n = 3, mean ± SD) is 34.53 ± 2.79 µg/mL. Further, the “Solubility, PBS 7.4” value in “Equilibrium solubility” (PBS pH 7.4, 37 °C, as GLI, n = 3, mean ± SD) was found to be 301.87 ± 6.82 µg/mL. For the same molecule, in the data set “Equilibrium solubility” (SIF (pH 6.8), 37 °C, as GLI, n = 3, mean ± SD), the “Solubility, SIF” value stood at 102.43 ± 11.54 µg/mL. Besides, in the data set “Equilibrium solubility” (blank FaSSIF, 37 °C, as GLI, n = 3, mean ± SD), the “Solubility, Blank FaSSIF” value was found to be 32.14 ± 1.56 µg/mL. In the data set “Equilibrium solubility” (water, 37 °C, 24 h, as GLI, n = 3, mean ± SD), the “Solubility, Water” value is 1.5 µg/mL and 1.51 ± 0.13 µg/mL. Also, the “log D7.4” value in data set [1] (n-octanol/PBS 7.4, 37 °C) was 0.69 ± 0.02. Besides, in data set [1] (n-octanol/water, 37 °C), the “log P” value turned out to be 2.72 ± 0.24.
Broadly, the solubility is how much of the substance goes into solution per volume. The term solubility (thermodynamic) denotes the concentration in solution at equilibrium with solid. By Papp is commonly meant the rate of passage across a membrane or cell layer, normalised by area and donor concentration. Low values mean slow passage, high ones fast passage. In general, IC50 refers to the midpoint of a concentration-inhibition curve. Read a low IC50 as higher potency. A word on the logD: it is the decadic logarithm of the distribution of all forms, ionised or not, between an organic phase and buffer at a given pH. A high value points to higher lipophilicity. In general, logP refers to a log measure of how a compound divides between an organic and an aqueous phase. By kinetic solubility is commonly meant the concentration staying in solution when a stock, usually in DMSO, is diluted into the medium. Regarding `Cc1ccc(S(=O)(=O)NC(=O)NN2CC3CCCC3C2)cc1` (stereo not drawn) [GLI, Gliclazide], the solubility at 24 h in “Equilibrium solubility” (FaSSIF, 37 °C, pH 6.5, fassif) came to 196 ± 3.32 µg/mL (≈ 606 µM); in “Equilibrium solubility” (FeSSIF, 37 °C, pH 5, fessif), 30.1 ± 1.07 µg/mL (≈ 93.2 µM); in “Equilibrium solubility” (Milli-Q water, 37 °C, water), 43.5 ± 1.67 µg/mL (≈ 135 µM); in “Equilibrium solubility” (PBS 7.4, 37 °C, pH 7.4, aqueous buffer) it was 1590 ± 103 µg/mL (≈ 4910 µM); in the data set “Equilibrium solubility” (SIF, 37 °C, pH 6.8, fassgf or other biorelevant), 584 ± 23 µg/mL (≈ 1810 µM); in the data set “Equilibrium solubility” (blank FaSSIF, 37 °C, pH 6.5, aqueous buffer), 190.6 ± 0.63 µg/mL (≈ 589 µM). In “Equilibrium solubility” (blank FeSSIF, 37 °C, pH 5, aqueous buffer), this molecule came in with a solubility at 24 h of 28.7 ± 0.99 µg/mL (≈ 88.7 µM). The solubility (thermodynamic) at 24 h in the data set “Equilibrium solubility” (Tris buffer pH 6.5, pH 6.5) was 178 µg/mL (≈ 550 µM). Besides, the “Solution stability in SIF” value in “Solution stability assay” (SIF, whole experiment period (24 h)) is recorded as “relatively stable”. Further, the “Initial content remained at 24 h” value in “Solution stability assay” (pH 7.4 buffer (PBS 7.4), 20 μg ml^−1 GLI, 24 h) was “zero”. In data set [2], this molecule registered a Papp at 16 h, 150 μg ml^−1 of 2.46 ×10⁻⁶ cm/s. This molecule also displayed an IC50 at 24 h in the data set “Cytotoxicity test” of 20.8 ± 1.11 mM. Besides, the logD in data set [1] (n-octanol/PBS 7.4, pH 7.4) was found to be 0.45 ± 0.01. Besides, the logP in data set [1] (n-octanol/water) amounted to 1.71 ± 0.03. This molecule gave a solubility (kinetic) at 12 h in data set [3] (Milli-Q water) of 40.3 µg/mL (≈ 125 µM). The “Time within which peak concentration was achieved” value in data set [3] (PBS 7.4, SIF and FaSSIF) is at most 6 h. In addition, the “Time of peak concentration” value in data set [3] (water) is on record as 4 h.
